This note sets out measurements from ChEMBL document CHEMBL4513216, “Probing the Open Global Health Chemical Diversity Library for Multistage-Active Starting Points for Next-Generation Antimalarials” (ACS Infect Dis, 2020).

The nature of the data set: Toxicity liver stage against HepG2, at 10uM. As to conditions: human, HepG2-A16-CD81EGFP cells; read-out: INHIBITION
It is filed as cell-based. Details: test concentration 10 uM, cell line HepG2-A16-CD81EGFP. In outline:
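Uninfected HepG2-A16-CD81EGFP cells, 3 × 10^3 per well, 1536-well, plated on prespotted compound at 10 μM final, parasite-free screening media added to match infected plates; puromycin 10 μM positive, DMSO 0.5% negative; run in parallel with 48 h PbLuc assay at 37 °C, 5% CO2; viability by CellTiter-Glo luminescence, normalized to controls.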
`CCC(C)CN1CCC(n2cc(C3CCCC3)nn2)CC1` (configuration not stated): the cytotoxicity at 10 µM was -2.13%.
Under `O=C(C1CC=CC1)N1CC[C@@H]2O[C@H](COCC3CCOCC3)CC[C@@H]21` stands -0.0499%; under `CC1CN(CC(=O)Nc2ccncc2)CCN1c1nccs1` (configuration not stated), 29.5%.
On to `CN(C)CC1(O)CCN(S(=O)(=O)c2ccc(F)cc2)C1` (configuration not stated), for which the cytotoxicity at 10 µM is -3.09%.
Regarding `Cc1cc(CN(C)C2CCCN(Cc3noc(C4CC4)n3)C2)no1` (configuration not stated), the cytotoxicity at 10 µM is -10.8%.
On to `O=C(CN1CCCC1c1nc(-c2ccccn2)no1)N1CCOCC1` (configuration not stated), for which the cytotoxicity at 10 µM turned out to be 6.08%.
As for `Cc1ncc(S(=O)(=O)Nc2ccnn2C2CCCCC2)[nH]1`, the cytotoxicity at 10 µM is -6.82%.
As to `CC(c1cc(F)ccc1F)N(C)C(=O)NCc1ccnc(N(C)C)c1` (configuration not stated), the cytotoxicity at 10 µM was -16.8%.
`CC(=O)N1CCCn2nc(CNS(=O)(=O)N3CCCCCC3)cc2C1`: the cytotoxicity at 10 µM came to 3.74%.
`CN(Cc1ccccc1)CC(O)Cn1cnc2c(Cl)cc(Cl)cc2c1=O` (configuration not stated): the cytotoxicity at 10 µM is -2.34%.
For `NC(=O)C1CCC(NC(=O)COc2ccc(Cl)c(Cl)c2)CC1` (configuration not stated) the value was -12.5%; for `COC(=O)c1cc(C(=O)N2CCC(C)CC2)n(-c2ccccc2)n1`, 0.103%.
`CNc1cc(N2CCCC2CNCc2csc(C)n2)ncn1` (configuration not stated): the cytotoxicity at 10 µM was -9.71%.
Take `CC(C)(C)OC(=O)NC(C)(C)c1noc(Cn2ccnc2)n1`: the cytotoxicity at 10 µM is 8.73%.
As for `O=S(=O)(CCCS(=O)(=O)c1ccc2c(c1)OCCCO2)c1ccccc1`, the cytotoxicity at 10 µM was -2.76%.
On to `CNC(=O)c1cn2cc(-c3ccc(F)cc3)n(CC=C(C)C)c(=O)c2n1`, for which the cytotoxicity at 10 µM is -52.2%.
With `CCN(CC)CCn1ccnc1-c1[nH]cnc1C`, the cytotoxicity at 10 µM is -8.88%.
With `Cc1[nH]nc(CCC(=O)N2CCOC(CCc3ccccc3)C2)c1C` (configuration not stated), the cytotoxicity at 10 µM is -10.8%.
As for `CCCNC(=O)CNc1cc(C#N)ccc1OCC`, the cytotoxicity at 10 µM is -11.6%.
As to `CCN(CC)C(=O)CSc1ncc[nH]1`, the cytotoxicity at 10 µM was -9.94%.
`CCN(CC)Cc1nc2c(o1)CN(C(=O)c1ccncc1F)C2`: the cytotoxicity at 10 µM was -109%.
Take `Cc1cc(C(=O)NCC2COCc3c(C)nnn3C2)no1` (configuration not stated): the cytotoxicity at 10 µM is -7.32%.
For `Cc1nc2cc(-c3nccn3C)nn2c(N2CCCC(CO)C2)c1C` (configuration not stated), the cytotoxicity at 10 µM was -4.38%.
Regarding `Nc1cc(N2CCCC(COc3ccc(F)cc3)C2)ncn1` (configuration not stated), the cytotoxicity at 10 µM was -0.106%.
For the compound `COC(=O)c1cccc(S(=O)(=O)NC(=O)COC2CCCCC2)c1`, the cytotoxicity at 10 µM is -10.1%.
With `Cn1ccnc1-c1ccc(NCC2COCCO2)nn1` (configuration not stated), the cytotoxicity at 10 µM is 9.3%.
For `O=C(NCc1ccc2c(c1)CCCO2)c1ccccc1C1CCNC1` (configuration not stated) the value was 6.58%; for `CCc1nc(CN2CCN(C(=O)Cc3c(C)noc3C)CC2)cs1`, -0.549%.
As to `CC(=O)N1CCCCC1c1nc(N)ncc1-c1ccccc1` (configuration not stated), the cytotoxicity at 10 µM is -0.233%.
Under `CC(C)c1ccc(/C=C/CC(=O)NC2CCN(C(N)=O)CC2)cc1` stands 7.1%; under `CC(=O)N1CC(c2ncn(C(C)C)n2)c2cc(C(=O)NC(C)C)ccc21` (configuration not stated), 8.22%.
For the compound `Cc1nc(N)ncc1C(=O)N1CCCC(CCc2ccc(F)c(F)c2)C1` (configuration not stated), the cytotoxicity at 10 µM was -4.51%.
For the compound `CSCC(CCO)NC(=O)Nc1cc(C)ccc1C` (configuration not stated), the cytotoxicity at 10 µM was -17%.
For `CCS(=O)(=O)c1ncc(CN2CCCC2)n1CCc1ccccc1`, the cytotoxicity at 10 µM amounted to 5.35%.
With `c1ccc(CN2CCc3ncnc(C4CC4)c3CC2)cc1`, the cytotoxicity at 10 µM is -156%.
Regarding `O=C(c1ccc[nH]1)N1CCC2(CC1)CC(Oc1cccnc1)CO2` (configuration not stated), the cytotoxicity at 10 µM is -7.69%.
Take `CC(C)[C@@H]1CN(Cc2ccsc2)C[C@H]1NS(=O)(=O)N(C)C`: the cytotoxicity at 10 µM is -23.5%.
For `Cc1ncc(CNC2CCCN(Cc3noc(C4CC4)n3)C2)s1` (configuration not stated), the cytotoxicity at 10 µM is -7.7%.
For the compound `Cn1nccc1C(=O)N1CCCN(CCCc2ccccc2)CC1`, the cytotoxicity at 10 µM is -2.45%.
In the case of `O=S(=O)(NCCCn1cccn1)c1ccc2c(c1)CCC2`, the cytotoxicity at 10 µM was -4.59%.
On to `Cc1cc(C(=O)N2CCCC2)ccc1NCCOCC(F)(F)F`, for which the cytotoxicity at 10 µM came to 0.608%.
Regarding `CC1CCN(Cc2ccc(CNC(=O)c3ccn(C)c(=O)c3)cc2)CC1`, the cytotoxicity at 10 µM was -2.94%.
For the compound `CN(CC1(O)CCCCC1)C1CCCN(Cc2noc(C3CC3)n2)C1` (configuration not stated), the cytotoxicity at 10 µM is -17.3%.
For the compound `COc1ccc(CNC(C)c2cccc(Br)c2)c(OC)c1OC` (configuration not stated), the cytotoxicity at 10 µM was 9.75%.
For `CC(C)c1ccc(CNC(C)c2ccc(S(=O)(=O)N(C)C)cc2)cc1` (configuration not stated), the cytotoxicity at 10 µM is 32.6%.
For the compound `CC(NC(=O)NCc1cccc(N2CCCC2=O)c1)c1ccccc1` (configuration not stated), the cytotoxicity at 10 µM is 4.52%.
`O=C1CO[C@H]2CN(S(=O)(=O)c3ccccc3)C[C@H]2N1c1ccccc1`: the cytotoxicity at 10 µM is -2.6%.
Take `COc1ccc(CC(=O)N2CCC(c3nncn3C)CC2)cc1F`: the cytotoxicity at 10 µM turned out to be 2.01%.
As to `Cn1nnc2c1CCN(Cc1ccccn1)C2COCc1ccccc1` (configuration not stated), the cytotoxicity at 10 µM is -117%.
For `FC(F)CN1CCC(NCCc2ccc(-n3cccn3)cc2)CC1` the value was 14.5%; for `Cc1ccc(-c2ncc(CNc3cnccc3CO)s2)cc1`, -7.65%; for `COCCn1cc2c(n1)C(CNCc1ccc(F)cc1)OCC2` (configuration not stated), -9.47%.
Take `Cc1nc(CN2CCOC(Cn3cccn3)C2)no1` (configuration not stated): the cytotoxicity at 10 µM was -11.6%.
`Cn1cnc2c(N3CCCC3)nc(C3CCN(CC4CC4)CC3)cc21`: the cytotoxicity at 10 µM was -5.26%.
For `O=C1CCCN1C1CCN(S(=O)(=O)CCOc2ccc(F)cc2)CC1`, the cytotoxicity at 10 µM was found to be 5.94%.
For `CC(=O)Nc1nc(C(=O)NCc2ccc(N3CCOC(C)C3)nc2)cs1` (configuration not stated), the cytotoxicity at 10 µM turned out to be 0.109%.
`NC(=O)CCn1nnc(-c2cc3ccccc3o2)n1`: the cytotoxicity at 10 µM stood at 4.56%.
Under `Cc1c(C)n2c(SCC(=O)N3CCCC3)nnc2[nH]c1=O` stands 2.4%; under `COCCOC(=O)N1C[C@@H]2CC[C@H]1CN(C1Cc3ccccc3C1)C2`, 1.06%.
Regarding `CCNC(=O)c1cc(OC)c(OC)cc1N(C)S(C)(=O)=O`, the cytotoxicity at 10 µM came to 1.56%.
Under `Cc1nn(C)c2cn(C(C)C(=O)NCc3ccncc3)nc12` (configuration not stated) stands 1.91%; under `Cc1nnc(-c2ccc(C(=O)Nc3ccnc(N(C)C)n3)cc2)o1`, -1.01%; under `CCO[C@H]1CO[C@@]2(CCCN(Cc3nc(C)cs3)C2)C1`, -9.75%.
For `CC(=O)NCCNC(=O)Nc1ccc(Br)cc1C(C)C` the value was 6.54%; for `CC(=O)c1cc(C(=O)N2CCN(C)Cc3ccccc32)n(C)c1`, 7.85%.
For the compound `CC1CCCCN1C(=O)CCn1cnc2sccc2c1=O` (configuration not stated), the cytotoxicity at 10 µM was 3.63%.
`Cc1ccc(N2CCC(N3C[C@@H](CN(C)C)[C@@H](CO)C3)CC2)cc1`: the cytotoxicity at 10 µM was -0.608%.
Take `COCCN1CCC(CN(Cc2ccncc2)C2CCCCC2)CC1`: the cytotoxicity at 10 µM was -2.91%.
Consider `Cc1noc(C)c1CN1CCO[C@H]2CN(C3CCOCC3)C[C@H]21`, for which the cytotoxicity at 10 µM was -1.41%.
Under `O=C(c1ccnnc1)N1CC[C@H]2C[C@H](c3ccncn3)O[C@@H]2C1` stands -71.8%; under `Cc1nc(CCNC(=O)NC(C)Cn2cccn2)cs1` (configuration not stated), -1.85%.
On to `O=C([C@H]1C[C@H]2OCC[C@H]2N(Cc2ccccn2)C1)N1CCCCO1`, for which the cytotoxicity at 10 µM is -73.3%.
For `Cn1cc2ncn(C3CCN(c4ccccc4F)CC3)c(=O)c2n1` the value was 4.44%; for `CC(C)(C)c1cc(NC(=O)CNC2CCc3ncnn3C2)on1` (configuration not stated), 9.03%.
For `Cc1cc(-c2nn3c(C4CCC4)nnc3s2)on1` the value was -5.65%.
Take `Cc1nn(CC(=O)N2CCCCC2Cn2cccn2)c(C)c1Cl` (configuration not stated): the cytotoxicity at 10 µM was determined as 2.35%.
For `CCN(CC)S(=O)(=O)N1CCCC(c2nccn2Cc2cccnc2)C1` (configuration not stated), the cytotoxicity at 10 µM stood at 7.07%.
Consider `CCN1CCC(NC(=O)c2ccc(F)cc2I)CC1`, for which the cytotoxicity at 10 µM is -10%.
On to `c1csc(N2CCN(Cc3nnnn3C3CC3)CC2)n1`, for which the cytotoxicity at 10 µM came out at 8.96%.
For `CN1CCOC(C(=O)N(C)c2ccc3c(c2)CCO3)C1` (configuration not stated), the cytotoxicity at 10 µM was -45.4%.
In the case of `CCOC(=O)C(C)NC(=O)CCc1ccc(F)cc1` (configuration not stated), the cytotoxicity at 10 µM is -9.92%.
Under `CCc1nccn1C1CCCN(C(=O)c2csc(C3CC3)n2)C1` (configuration not stated) stands -9.39%.
Regarding `Cc1nc(C)n(CC2CCCN2CC(=O)NCCc2ccsc2)n1` (configuration not stated), the cytotoxicity at 10 µM is 0.932%.
`CC(C)c1nc(C2CCCN2CC(=O)N2CCc3ccccc32)no1` (configuration not stated): the cytotoxicity at 10 µM was -5.84%.
Regarding `O=C(c1ccc(F)cc1)N1CCC2(CCN(Cc3ccccn3)C2=O)C1` (configuration not stated), the cytotoxicity at 10 µM is -136%.
Turning to `COc1c(C(N)=O)cn(C)c1-c1nc2cc(NC(C)=O)ccc2n1C`, the cytotoxicity at 10 µM is -46.5%.
In the case of `Cc1noc(C)c1CN1CCc2ncnc(-c3cccnc3)c2CC1`, the cytotoxicity at 10 µM is -97.9%.
Consider `COCC1CC2(CCN(C(=O)c3cccn3C)CC2)CN1C(C)C` (configuration not stated), for which the cytotoxicity at 10 µM was -14.2%.
For `CCN1CC(C(=O)N2CCc3cc(C(N)=O)n(C)c3C2)CCC1=O` (configuration not stated), the cytotoxicity at 10 µM was -44.6%.
As to `Cc1cc(C)n(CC2CCCN2C(=O)CCNc2ncccn2)n1` (configuration not stated), the cytotoxicity at 10 µM was -2.31%.
Consider `Cc1noc(CN2CCN(CC(C)O)CC2)n1` (configuration not stated), for which the cytotoxicity at 10 µM is -10%.
On to `O=C(Cn1cccn1)N1CCC(c2nnc(C(F)(F)F)o2)CC1`, for which the cytotoxicity at 10 µM is -10.8%.
For `COCC(=O)N1CCCC2(CCN(c3ccccc3)C2=O)C1` (configuration not stated) the value was -74.3%; for `CC(C)CN1CCC2(C1)CN(c1ncccn1)C2`, 4.73%; for `O=C1[C@H]2CN(c3ncccn3)C[C@H]2CN1CCN1CCCC1`, 2.2%.
Turning to `CCCc1n[nH]c(C2CN(C(=O)Cc3ccc(C)nc3)CCO2)n1` (configuration not stated), the cytotoxicity at 10 µM was 6.73%.
For `COc1ccc(NC(=O)N2CCC(c3noc(C)n3)CC2)cc1C` the value was 17.2%.
